{"source": "paper PMC6880868", "about": "(Cancer cell, 2019)", "key": {"[1]": {"target": "T1, STAT3 (Homo sapiens, UniProt P40763)", "experiment": "STAT3 protein degradation in human cells", "type": "cell-based", "details": "for effect on SD-36-induced depletion of STAT3 protein: co-treatment with SD-36; for effect on the levels of STAT3 protein: 10 μM, 3 hr MOLM-16 or 24 hr SU-DHL-1", "outline": "(§1)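 Treated cells were lysed in cell lysis buffer, resolved by SDS-PAGE, transferred to PVDF and probed by immunoblotting.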"}, "[2]": {"test_system": "MOLM-16 and SU-DHL-1 cell lines", "experiment": "Cell cycle analysis by flow cytometry", "type": "cell-based, human", "details": "1 μM, 48 hr", "outline": "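After treatment, cells were washed twice in cold PBS and fixed overnight in 50% ethanol. They were stained 1 hr at 4°C with PI (50 μg/ml) plus DNase-free RNase A (0.2 μg/ml), then analysed by flow cytometry.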"}, "[3]": {"target": "transcriptional activity of STAT3", "experiment": "STAT3-luciferase reporter assay", "type": "cell-based, human"}, "[4]": {"target": "monomeric and dimeric STAT3 protein (Homo sapiens, UniProt P40763)", "sequence (P40763 whole entry)": "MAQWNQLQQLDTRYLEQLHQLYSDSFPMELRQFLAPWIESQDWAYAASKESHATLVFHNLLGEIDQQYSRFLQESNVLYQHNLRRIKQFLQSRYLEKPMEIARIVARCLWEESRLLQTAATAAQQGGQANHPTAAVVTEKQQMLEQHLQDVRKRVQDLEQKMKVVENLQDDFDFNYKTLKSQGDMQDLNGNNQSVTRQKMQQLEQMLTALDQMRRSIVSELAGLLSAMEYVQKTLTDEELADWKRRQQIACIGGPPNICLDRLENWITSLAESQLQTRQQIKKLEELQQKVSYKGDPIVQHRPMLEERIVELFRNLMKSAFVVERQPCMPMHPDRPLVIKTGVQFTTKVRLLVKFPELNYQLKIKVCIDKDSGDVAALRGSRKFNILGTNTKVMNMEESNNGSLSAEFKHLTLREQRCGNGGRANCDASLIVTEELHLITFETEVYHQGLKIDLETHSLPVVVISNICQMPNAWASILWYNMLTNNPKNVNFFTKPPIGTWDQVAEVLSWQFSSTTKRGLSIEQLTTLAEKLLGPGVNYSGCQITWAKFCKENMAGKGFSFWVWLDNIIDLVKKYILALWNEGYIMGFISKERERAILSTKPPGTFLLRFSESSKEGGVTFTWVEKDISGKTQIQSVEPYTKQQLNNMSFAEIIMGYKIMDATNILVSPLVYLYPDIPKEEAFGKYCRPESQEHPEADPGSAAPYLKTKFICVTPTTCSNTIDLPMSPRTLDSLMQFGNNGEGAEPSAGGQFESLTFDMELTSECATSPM", "experiment": "Native electrophoresis and immunoblotting of STAT3 monomer/dimer", "type": "cell-based", "details": "MOLM-16, 5 hr"}, "[5]": {"test_system": "SU-DHL-1", "experiment": "RNA-seq analysis, SU-DHL-1", "type": "cell-based, human", "details": "SU-DHL-1, 24 hr"}, "[6]": {"target": "T1, STAT3", "experiment": "Pharmacodynamics: STAT3 protein in xenograft tumors", "type": "in vivo, NOD/SCID mice bearing human xenograft tumors", "details": "100 mg/kg i.v."}, "[7]": {"test_system": "MOLM-16 cells", "experiment": "RNA-seq analysis, MOLM-16", "type": "cell-based, human", "details": "MOLM-16, 24 hr"}, "[8]": {"target": "T1, STAT3", "experiment": "Fluorescence polarization", "type": "binding", "outline": "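Competitive fluorescence polarisation assay. Recombinant STAT3 (25 nM) was premixed 5 min with 2.5 nM 5-FAM-labelled STAT3 SH2-domain ligand. The mix was added to serially diluted test compound and read after 1 hr at room temperature. Buffer: 50 mM NaCl, 10 mM HEPES pH 7.5, 1 mM EDTA, 0.01% Triton X-100, 2 mM DTT. IC50 came from nonlinear regression and was converted to Ki.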"}, "[9]": {"target": "STAT1 (Homo sapiens, UniProt P42224)", "sequence (P42224 132-713)": "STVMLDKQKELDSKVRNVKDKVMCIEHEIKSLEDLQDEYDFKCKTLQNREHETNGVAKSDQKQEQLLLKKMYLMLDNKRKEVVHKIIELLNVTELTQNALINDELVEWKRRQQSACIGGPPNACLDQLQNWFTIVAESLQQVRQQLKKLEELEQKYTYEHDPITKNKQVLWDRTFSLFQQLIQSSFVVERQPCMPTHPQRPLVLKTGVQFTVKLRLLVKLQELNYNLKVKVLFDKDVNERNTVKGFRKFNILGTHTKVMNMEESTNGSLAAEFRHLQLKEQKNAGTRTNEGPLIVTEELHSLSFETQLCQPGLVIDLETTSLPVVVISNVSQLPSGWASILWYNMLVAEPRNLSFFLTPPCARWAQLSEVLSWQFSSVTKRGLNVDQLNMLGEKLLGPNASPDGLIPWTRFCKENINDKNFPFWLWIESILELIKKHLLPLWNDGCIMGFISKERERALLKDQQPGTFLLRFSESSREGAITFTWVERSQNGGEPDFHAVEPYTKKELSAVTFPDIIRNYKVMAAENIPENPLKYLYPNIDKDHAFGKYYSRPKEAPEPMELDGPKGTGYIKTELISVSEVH", "experiment": "Bio-Layer Interferometry binding, STAT1", "outline": "(§2)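 Purified recombinant human STAT proteins were biotinylated, then direct binding of the test compound was measured by Bio-Layer Interferometry to give Kd.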"}, "[10]": {"test_system": "~5500 proteins quantified in each cell line", "experiment": "Multiplexed quantitative proteomics in cell lines", "type": "cell-based, human", "details": "10 μM, 2.5 hr, three cell lines, p≤0.05", "outline": "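Cells were exposed to test compound, then analysed by multiplexed quantitative proteomics. Significance was assessed by Student's t-test.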"}, "[11]": {"target": "DNA binding activity of STAT3 (Homo sapiens, UniProt P40763)", "sequence (P40763 whole entry)": "as the sequence (P40763 whole entry) above", "experiment": "STAT3 DNA binding activity assay on nuclear extracts", "type": "cell-based", "details": "10 μM, 8 hr, MOLM-16 and SU-DHL-1", "outline": "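Nuclear extraction: cells were swelled 15 min on ice in hypotonic HEPES pH 7.9/10 mM KCl buffer with DTT and phosphatase/protease inhibitors. NP-40 was added (0.5% final), and nuclei were extracted 15 min at 4°C in 0.4 M NaCl HEPES buffer, then cleared at 5,000 × g. ELISA: 5 μg extract was bound 1 hr at room temperature in TransAM STAT ELISA wells. Wells then received STAT antibody (1:1000, 1 hr), HRP secondary (1 hr) and colour development.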"}, "[12]": {"target": "STAT4 (Homo sapiens, UniProt Q14765)", "sequence (Q14765 133-705)": "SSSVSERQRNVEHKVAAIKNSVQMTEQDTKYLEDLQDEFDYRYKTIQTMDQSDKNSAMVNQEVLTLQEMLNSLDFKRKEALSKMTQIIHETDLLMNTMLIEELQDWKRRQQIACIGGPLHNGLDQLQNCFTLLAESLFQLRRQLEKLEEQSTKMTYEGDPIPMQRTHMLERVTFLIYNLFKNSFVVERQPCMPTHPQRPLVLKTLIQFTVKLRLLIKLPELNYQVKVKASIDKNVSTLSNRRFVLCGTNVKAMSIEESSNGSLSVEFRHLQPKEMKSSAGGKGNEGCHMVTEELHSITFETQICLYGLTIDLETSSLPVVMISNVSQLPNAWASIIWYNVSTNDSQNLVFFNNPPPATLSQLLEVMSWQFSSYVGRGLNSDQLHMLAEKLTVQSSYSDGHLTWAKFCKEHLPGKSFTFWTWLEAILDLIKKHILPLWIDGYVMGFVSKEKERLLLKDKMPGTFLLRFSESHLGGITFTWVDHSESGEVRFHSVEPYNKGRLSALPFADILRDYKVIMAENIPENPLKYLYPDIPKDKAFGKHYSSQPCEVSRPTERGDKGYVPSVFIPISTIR", "experiment": "Bio-Layer Interferometry binding, STAT4", "outline": "as §2"}, "[13]": {"test_system": "leukemia and lymphoma cell lines", "experiment": "4-day CellTiter Glo cell viability assay, leukemia and lymphoma cell line panel", "type": "cell-based, human"}, "[14]": {"test_system": "c-Myc; STAT3 Y705 phosphorylation", "experiment": "Immunoblotting of c-Myc and pSTAT3", "type": "cell-based, human", "details": "concentrations as high as 10 μM", "outline": "as §1"}, "[15]": {"target": "T1, STAT3", "experiment": "Bio-Layer Interferometry binding, STAT3", "outline": "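Recombinant human STAT3 was biotinylated and binding measured by Bio-Layer Interferometry for Kd. Selectivity was taken from Kd values against other STATs.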"}, "[16]": {"test_system": "MOLM-16", "experiment": "4-day CellTiter Glo cell viability assay, MOLM-16", "type": "cell-based", "details": "Homo sapiens, MOLM16, 96 h, read-out: IC50, growth inhibition"}, "[17]": {"test_system": "MOLM-16 tumors", "experiment": "MOLM-16 xenograft efficacy", "type": "in vivo, NOD/SCID female mice", "details": "100 mg/kg twice weekly for 4 weeks", "outline": "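NOD/SCID female mice were injected subcutaneously in 5 mg/ml Matrigel with MOLM-16 (3 × 10^6), SU-DHL-1 (1 × 10^7) or SUP-M2 (1 × 10^7) cells. At about 150 mm3, mice were size-matched and randomised. Test compound or vehicle (10% PEG400 + 90% PBS) was given on the indicated schedules. Tumours were measured 2–3 times weekly, with volume = length×width²/2. TGI was calculated from group medians.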"}, "[18]": {"details": "Homo sapiens, MOLM16, 24 h, read-out: IC50, transcriptional activity of STAT3"}, "[19]": {"details": "Homo sapiens, read-out: IC50, inhibition of transcriptional activity of STAT3"}}, "note": "Read-outs that look alike come from different tables or passages of the source.", "data": [{"smiles": "NS(=O)(=O)OC[C@@H]1C[C@@H](n2ccc3c(N[C@H]4CCc5ccccc54)ncnc32)C[C@@H]1O", "note": "[MLN4924, reference compound]", "values": [{"measurement": "effect on SD-36-induced depletion of STAT3 protein", "setting": "[1]", "value": "blocked"}]}, {"smiles": "CN1C(=O)CCC(N2Cc3c(C#CCCCCCC(=O)N4CC[C@H]5CC[C@@H](C(=O)N[C@@H](CCC(N)=O)C(=O)NC(c6ccccc6)c6ccccc6)N5C(=O)[C@@H](NC(=O)c5cc6cc(C(F)(F)P(=O)(O)O)ccc6[nH]5)C4)cccc3C2=O)C1=O", "note": "(stereo partly drawn) [SD-36Me, ((2-(((5S,8S,10aR)-8-(((S)-5-amino-1-(benzhydrylamino)-1,5-dioxopentan-2-yl)carbamoyl)-3-(8-(2-(1-methyl-2,6-dioxopipehdin-3-yl)-1-oxoisoindolin-4-yl)oct-7-ynoyl)-6-oxodecahydropyrrolo[1,2-a][1,5]diazocin-5-yl)carbamoyl)-1H-indol-5-yl)difluoromethyl)phosphonic acid]", "values": [{"measurement": "cell cycle effect", "setting": "[2]", "value": "modest G1 arrest"}, {"measurement": "IC50", "setting": "[3]; read-out: IC50, transcriptional activity of STAT3, MOLM-16 STAT3-dependent luciferase reporter cell line, 24 hr", "value": "~10000", "unit": "nM"}, {"measurement": "effect on the levels of STAT3 protein", "setting": "[1]", "value": "no significant effect"}, {"measurement": "concentration diminishing STAT3 dimers", "setting": "[4]", "value": "~ 10 μM"}, {"measurement": "genes differentially regulated (≥2-fold, p≤0.05)", "setting": "[5]", "value": 28, "unit": "genes"}, {"measurement": "effect on protein levels of STAT3 in MOLM-16 tumors", "setting": "[6]", "value": "no significant effect"}, {"measurement": "genes up- or down-regulated ≥2-fold (p≤0.05), total", "setting": "[7]", "value": 13, "unit": "genes"}]}, {"smiles": "CN1CC[C@H]2CC[C@@H](C(=O)N[C@@H](CCC(N)=O)C(=O)NCc3ccccc3)N2C(=O)[C@@H](NC(=O)c2cc3cc(C(F)(F)P(=O)(O)O)ccc3[nH]2)C1", "note": "[SI-108, ((2-(((5S,8S,10aR)-8-(((S)-5-amino-1-(benzylamino)-1,5-dioxopentan-2-yl)carbamoyl)-3-methyl-6-oxodecahydropyrrolo[1,2-a][1,5]diazocin-5-yl)carbamoyl)-1H-indol-5-yl)difluoromethyl)phosphonic acid]", "values": [{"measurement": "Ki", "setting": "[8]", "value": 11, "unit": "nM"}, {"measurement": "IC50", "setting": "[3]; [18]", "value": "~10000", "unit": "nM"}, {"measurement": "IC50", "setting": "[3]; [19]", "value": "~3000", "unit": "nM"}, {"measurement": "effect on SD-36-induced depletion of STAT3 protein", "setting": "[1]", "value": "blocked"}]}, {"smiles": "CC(=O)N1CC[C@H]2CC[C@@H](C(=O)N[C@@H](CCC(N)=O)C(=O)NC(c3ccccc3)c3ccccc3)N2C(=O)[C@@H](NC(=O)c2cc3cc(C(F)(F)P(=O)(O)O)ccc3[nH]2)C1", "note": "[SI-109, ((2-(((5S,8S,10aR)-3-acetyl-8-(((S)-5-amino-1-(benzhydrylamino)-1,5-dioxopentan-2-yl)carbamoyl)-6-oxodecahydropyrrolo[1,2-a][1,5]diazocin-5-yl)carbamoyl)-1H-indol-5-yl)difluoromethyl)phosphonic acid]", "values": [{"measurement": "Kd", "setting": "[9]", "value": "1000 to 2000", "unit": "nM"}, {"measurement": "Ki", "setting": "[8]", "value": 9, "unit": "nM"}, {"measurement": "proteome-wide selectivity", "setting": "[10]", "value": "no measurable effect"}, {"measurement": "DNA binding activity of STAT3", "setting": "[11]", "value": "only modestly reduces"}, {"measurement": "IC50", "setting": "[3]; [18]", "value": "~10000", "unit": "nM"}, {"measurement": "IC50", "setting": "[3]; [19]", "value": "~3000", "unit": "nM"}, {"measurement": "Kd", "setting": "[12]", "value": "1000 to 2000", "unit": "nM"}, {"measurement": "effect on the levels of STAT3 protein", "setting": "[1]", "value": "no significant effect"}, {"measurement": "cell lines with moderate growth-inhibitory activity", "setting": "[13]; 18 leukemia and lymphoma cell lines", "value": "1 of these 18"}, {"measurement": "growth-inhibitory activity in a large number of human cancer cell lines", "setting": "[13]; initial testing", "value": "no appreciable growth-inhibitory activity"}, {"measurement": "inhibition of STAT3 Y705 phosphorylation and suppression of c-Myc expression", "setting": "[14]", "value": "ineffective"}, {"measurement": "Kd", "setting": "[15]", "value": "~50", "unit": "nM"}, {"measurement": "binding selectivity for STAT3 over STAT1 and STAT4", "setting": "[15]; BLI Kd", "value": "~ 20 fold"}, {"measurement": "IC50", "setting": "[16]", "value": "~3000", "unit": "nM"}, {"measurement": "concentration diminishing STAT3 dimers", "setting": "[4]", "value": "~ 10 μM"}, {"measurement": "effect on protein levels of STAT3 in MOLM-16 tumors", "setting": "[6]", "value": "no significant effect"}, {"measurement": "effect on the growth of MOLM-16 tumors", "setting": "[17]", "value": "no effect"}]}, {"smiles": "CC(C)C[C@H](NC(=O)[C@H](CCc1ccccc1)NC(=O)CN1CCOCC1)C(=O)N[C@@H](Cc1ccccc1)C(=O)N[C@@H](CC(C)C)C(=O)[C@@]1(C)CO1", "note": "[carfilzomib, reference compound]", "values": [{"measurement": "effect on SD-36-induced depletion of STAT3 protein", "setting": "[1]", "value": "blocked"}]}, {"smiles": "NC(=O)CC[C@H](NC(=O)[C@@H]1CCC2CCCC[C@H](NC(=O)c3cc4cc(OP(=O)(O)O)ccc4[nH]3)C(=O)N21)C(=O)NCc1ccccc1", "note": "(stereo partly drawn) [compound 2, 2-((3S,6S)-3-((S)-5-Amino-1-(benzylamino)-1,5-dioxopentan-2-ylcarbamoyl)-5-oxodecahydropyrrolo[1,2-a]azocin-6-ylcarbamoyl)-1H-indol-5-yl dihydrogen phosphate]", "values": [{"measurement": "Ki", "setting": "[8]", "value": 39, "unit": "nM"}, {"measurement": "suppressing STAT3 activity in cells", "setting": "[3]; cells", "value": "ineffective"}]}, {"smiles": "NC(=O)CC[C@H](NC(=O)[C@@H]1CCC2CCCC[C@H](NC(=O)c3cc4cc(C(F)(F)P(=O)(O)O)ccc4[nH]3)C(=O)N21)C(=O)NCc1ccccc1", "note": "(stereo partly drawn) [compound 3, (2-((3S,6S)-3-((S)-5-Amino-1-(benzylamino)-1,5-dioxopentan-2-ylcarbamoyl)-5-oxodecahydropyrrolo[1,2-a]azocin-6-ylcarbamoyl)-1H-indol-5-yl)difluoromethylphosphonic acid]", "values": [{"measurement": "Ki", "setting": "[8]", "value": 7, "unit": "nM"}, {"measurement": "binding potency relative to compound 2", "setting": "[8]; Ki ratio", "value": 5, "unit": "times"}]}, {"smiles": "Nc1cccc2c1CN(C1CCC(=O)NC1=O)C2=O", "note": "(centres unmarked) [lenalidomide, reference compound]", "values": [{"measurement": "effect on STAT3 transcriptional activity", "setting": "[3]; MOLM-16 STAT3 reporter, 24 hr", "value": "no significant effect"}, {"measurement": "effect on SD-36-induced depletion of STAT3 protein", "setting": "[1]", "value": "blocked"}, {"measurement": "IC50", "setting": "[13]; Homo sapiens, read-out: IC50, proliferation", "value": "> 10000", "unit": "nM"}, {"measurement": "IC50", "setting": "[16]", "value": "~4000", "unit": "nM"}]}]}
